Test results as given in ChEMBL document CHEMBL3232740, “Differences in conformational dynamics between Plasmodium falciparum and human Hsp90 orthologues enable the structure-based discovery of pathogen-selective inhibitors” (J Med Chem, 2014).
Activity calls are given as the source filed them. The calls are words filed in the database; no cut-off is given here.

Experiments:
[1] = test system: L6; experiment: Cytotoxicity against rat L6 cells after 72 hrs by Alamar Blue assay; type: cell-based
[2] = test system: Plasmodium falciparum; experiment: Antiplasmodial activity against Plasmodium falciparum NF54 infected in human erythrocytes assessed as growth inhibition by [3H]hypoxanthine incorporation assay; type: functional, organism-based
[3] = Binding affinity to N-terminal FLAG-tagged Plasmodium falciparum recombinant HSP90 ISG-LGA mutant expressed in Escherichia coli BL21(DE3) by microscale thermophoresis assay
How it was run: (§1)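 Recombinant Pf Hsp90 proteins were expressed in E. coli BL21 DE3 pLysS in LB, induced with 0.5 mM IPTG for 18 h at 20 °C. They were purified by His-affinity then size exclusion, keeping the 33 kDa fractions. Ligand was titrated in 1:1 dilutions against 100 nM protein with 5% DMSO. MST was run at 40% LED and 40% MST power.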

[4] = target: T1, HSP90 (Plasmodium falciparum 3D7, UniProt Q8IL32); experiment: Binding affinity to N-terminal FLAG-tagged Plasmodium falciparum recombinant HSP90 (1 to 223) expressed in Escherichia coli BL21(DE3) by microscale thermophoresis assay; how it was run: as §1
T1 sequence (Q8IL32 whole entry): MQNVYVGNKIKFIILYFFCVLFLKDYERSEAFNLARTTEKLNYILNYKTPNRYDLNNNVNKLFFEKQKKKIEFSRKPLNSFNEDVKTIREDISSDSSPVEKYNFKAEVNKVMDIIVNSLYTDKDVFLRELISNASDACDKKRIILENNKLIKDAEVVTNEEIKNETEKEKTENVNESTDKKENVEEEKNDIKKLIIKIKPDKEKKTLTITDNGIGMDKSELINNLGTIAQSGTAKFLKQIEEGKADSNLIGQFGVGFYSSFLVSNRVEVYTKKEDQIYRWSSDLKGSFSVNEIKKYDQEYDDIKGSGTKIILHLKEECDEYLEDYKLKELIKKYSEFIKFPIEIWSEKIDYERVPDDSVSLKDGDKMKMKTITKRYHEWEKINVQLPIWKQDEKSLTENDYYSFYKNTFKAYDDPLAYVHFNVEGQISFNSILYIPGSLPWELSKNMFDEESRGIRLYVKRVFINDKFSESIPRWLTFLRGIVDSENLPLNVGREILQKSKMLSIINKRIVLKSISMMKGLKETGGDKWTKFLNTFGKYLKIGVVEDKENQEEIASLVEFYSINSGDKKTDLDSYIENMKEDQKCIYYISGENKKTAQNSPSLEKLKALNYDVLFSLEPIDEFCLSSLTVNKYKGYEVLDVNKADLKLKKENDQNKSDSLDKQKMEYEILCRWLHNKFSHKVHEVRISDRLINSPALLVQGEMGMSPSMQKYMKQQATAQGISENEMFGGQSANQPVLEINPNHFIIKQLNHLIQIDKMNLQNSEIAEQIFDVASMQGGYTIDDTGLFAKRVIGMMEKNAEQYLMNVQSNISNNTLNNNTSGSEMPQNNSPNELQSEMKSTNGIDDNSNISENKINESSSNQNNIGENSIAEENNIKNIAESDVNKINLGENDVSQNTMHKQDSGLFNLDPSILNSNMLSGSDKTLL

[5] = Ratio of IC50 for rat L6 cells to IC50 for Plasmodium falciparum NF54
How it was run: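 Ratio of two IC50s. P. falciparum NF54 was grown in human erythrocytes (Trager–Jensen) for a 72 h assay window, with growth read as [3H]hypoxanthine incorporation. Cytotoxicity was measured in rat skeletal myoblast L6 cells.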

[6] = Binding affinity to N-terminal FLAG-tagged Plasmodium falciparum recombinant HSP90 R98K mutant expressed in Escherichia coli BL21(DE3) by microscale thermophoresis assay; how it was run: as §1
[7] = Inhibition of Plasmodium falciparum HSP90 ISG-LGA mutant expressed in yeast assessed as growth inhibition of host after 72 hrs
How it was run: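 Host was an isogenic S. cerevisiae strain derived from DP533 (Δhsc82 Δhsp82 pdr5), carrying Flag-tagged PfHsp90 ISG-LGA/K313Q from a low-copy plasmid as its only Hsp90. Cultures were diluted to OD600 0.1 in minimal medium with 2% DMSO. OD600 was read every 30 min for 72 h. Growth % was maximal growth-curve slope relative to solvent-only; IC50 from triplicate dose-response.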

[8] = test system: Heat-shock protein (Plasmodium falciparum), Q25869 [K313Q]; experiment: Inhibition of Plasmodium falciparum HSP90 K313Q mutant expressed in yeast assessed as growth inhibition of host at 100 uM after 72 hrs
Sequence of Heat-shock protein (Plasmodium falciparum), Q25869 [K313Q] (Q25869 whole entry K313Q): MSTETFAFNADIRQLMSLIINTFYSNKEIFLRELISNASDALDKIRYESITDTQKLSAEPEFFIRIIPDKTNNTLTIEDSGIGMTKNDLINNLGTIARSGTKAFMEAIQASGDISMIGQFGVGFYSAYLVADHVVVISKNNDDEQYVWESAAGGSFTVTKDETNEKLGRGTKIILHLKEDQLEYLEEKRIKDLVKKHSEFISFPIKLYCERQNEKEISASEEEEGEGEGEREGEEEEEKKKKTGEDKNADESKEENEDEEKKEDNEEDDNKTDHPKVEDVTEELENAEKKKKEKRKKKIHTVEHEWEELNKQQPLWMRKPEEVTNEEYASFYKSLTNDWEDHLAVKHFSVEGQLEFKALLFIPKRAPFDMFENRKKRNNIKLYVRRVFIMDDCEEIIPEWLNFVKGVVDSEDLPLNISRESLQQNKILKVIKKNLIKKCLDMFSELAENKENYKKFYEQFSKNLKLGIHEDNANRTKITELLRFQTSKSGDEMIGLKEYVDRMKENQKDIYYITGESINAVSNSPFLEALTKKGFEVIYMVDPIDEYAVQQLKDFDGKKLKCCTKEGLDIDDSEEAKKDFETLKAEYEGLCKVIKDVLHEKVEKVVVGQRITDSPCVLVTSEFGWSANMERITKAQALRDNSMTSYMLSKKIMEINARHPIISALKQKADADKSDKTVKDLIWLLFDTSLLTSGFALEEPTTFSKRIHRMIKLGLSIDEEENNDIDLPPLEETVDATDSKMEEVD

Row | SMILES | Kd [4] [µM] | IC50 ([1]; Rattus norvegicus, L6, 72 h) [µM] | IC50 ([2]; Plasmodium falciparum, NF54) [µM] | Ratio IC50 [5] | other results
1 | COC1=C2C[C@@H](C)C[C@H](OC)[C@H](O)[C@@H](C)/C=C(\C)[C@H](OC(N)=O)[C@@H](OC)/C=C\C=C(/C)C(=O)NC(=CC1=O)C2=O [GELDANAMYCIN] | – | – | – | – | IC50 ([1]; l6): 6 µM; IC50 [2]: 0.148 µM; Kd [3]: 0.103 µM
2 | COCC(=O)Nc1c(C(=O)OC)n(CCC(C)C)c2ncc(NC3CCCCCCC3)cc12 | 25.4 | 56 | 5.02 | >10 | –
3 | COCC(=O)Nc1c(C(=O)OC)n(CCC(C)C)c2ncc(NC(C)C)cc12 | 175 | 56 | 13.8 | 4 | –
4 | COCC(=O)Nc1c(C(=O)OC)n(CCC(C)C)c2ncc(NC(C)CCC=C(C)C)cc12 (racemic) | 14.1 | 63 | 5.75 | >10 | Kd [6]: 16.5 µM; IC50 [7]: 61.2 µM
5 | COCCn1c(C(=O)OC)c(NC(=O)Cc2ccccc2)c2cc(NC3CCCCCCC3)cnc21 | – | – | – | – | inhibition [8]: Active
6 | COCC(=O)Nc1c(C(=O)OC)n(C)c2ncc(NC(C)CCC=C(C)C)cc12 (racemic) | 115 | – | – | – | –
